Measured values from ChEMBL document CHEMBL1139846, “New fluorescent 2-phenylindolglyoxylamide derivatives as probes targeting the peripheral-type benzodiazepine receptor: design, synthesis, and biological evaluation” (J Med Chem, 2007).
Activity calls are given as the source filed them. The calls are words filed in the database; no cut-off is given here.

Legend:
Translocator protein = Translocator protein (Rattus norvegicus, UniProt P16257); test: Displacement of [3H]PK 11195 from peripheral-type benzodiazepine receptor in rat kidney mitochondrial membranes; assay type: cell membranes, Membrane
Chain of Translocator protein (P16257 whole entry, looked up): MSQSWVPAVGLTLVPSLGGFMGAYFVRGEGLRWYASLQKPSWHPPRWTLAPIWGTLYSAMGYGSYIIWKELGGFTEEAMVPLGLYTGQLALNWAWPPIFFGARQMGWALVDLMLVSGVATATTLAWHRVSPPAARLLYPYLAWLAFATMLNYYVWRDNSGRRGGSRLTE

[1] = system: GABA-A receptor / central benzodiazepine receptor (Rattus norvegicus); test: Displacement of [3H]flumazenil from central benzodiazepine receptor in rat cerebral cortex membranes at 10 uM; conditions: Membrane
[2] = molecular target: Translocator protein (Rattus norvegicus) (UniProt P16257); test: Displacement of 2-(2-(4-fluorophenyl)-1H-indol -3-yl)-N-(6-(7-nitrobenzo[c][1, 2,5]oxadiazol-4-ylamino)hexyl )-2-oxoacetamide from peripheral type benzodiazepine receptor in rat C6 glioma cells at 10 uM; assay type: cell-based
Chain of Translocator protein (Rattus norvegicus) (P16257 whole entry, looked up): as above
In short: (§1)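 Subconfluent rat C6 glioma cells in DMEM preincubated 30 min with PK 11195 or Ip (10 µM to 100 µM range), then stained with fluorescent PBR ligand at final 10 µM in culture medium, 30 min, 37 °C, 5% CO2. PBS wash, 4% paraformaldehyde fixation, fluorescence microscopy; displacement of cytoplasmic (mitochondrial) staining judged visually.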

[3] = molecular target: Translocator protein (Rattus norvegicus) (UniProt P16257); test: Displacement of 2-(2-(4-fluorophenyl)-1H-indol -3-yl)-N-(6-(7-nitrobenzo[c][1, 2,5]oxadiazol-4-ylamino)hexyl )-2-oxoacetamide from peripheral type benzodiazepine receptor in rat C6 glioma cells at 50 uM; assay type: cell-based; in short: as §1

SMILES: O=C(NCCNc1ccc([N+](=O)[O-])c2nonc12)C(=O)c1c(-c2ccccc2)[nH]c2ccccc12
- Ki (Translocator protein): 994 nM
- inhibition [1]: < 10%

SMILES: O=C(NCCNc1ccc([N+](=O)[O-])c2[n-][o+]nc12)C(=O)c1c(-c2ccc(F)cc2)[nH]c2ccccc12
- Ki (Translocator protein): 835 nM

SMILES: CCC(C)N(C)C(=O)c1cc2ccccc2c(-c2ccccc2Cl)n1 (stereo unspecified)
- Activity [2]: Active

SMILES: O=C(NCCCCNc1ccc([N+](=O)[O-])c2nonc12)C(=O)c1c(-c2ccc(F)cc2)[nH]c2ccccc12
- Ki (Translocator protein): 23 nM
- inhibition [1]: < 10%

SMILES: O=C(NCCCCNc1ccc([N+](=O)[O-])c2nonc12)C(=O)c1c(-c2ccccc2)[nH]c2ccccc12
- Ki (Translocator protein): 42 nM
- inhibition [1]: < 10%

SMILES: O=C(NCCCCCCNc1ccc([N+](=O)[O-])c2[n-][o+]nc12)C(=O)c1c(-c2ccccc2)[nH]c2ccccc12
- Ki (Translocator protein): 17 nM

SMILES: O=C(NCCCCCCNc1ccc([N+](=O)[O-])c2nonc12)C(=O)c1c(-c2ccc(F)cc2)[nH]c2ccccc12
- Ki (Translocator protein): 12 nM
- inhibition [1]: < 10%

SMILES: O=C(NCCNc1ccc([N+](=O)[O-])c2nonc12)C(=O)c1c(-c2ccc(F)cc2)[nH]c2ccccc12
- inhibition [1]: < 10%

SMILES: CCCN(CCC)C(=O)Cc1c(-c2ccc(Cl)cc2)nc2ccc(Cl)cn12 [ALPIDEM]
- Ki (Translocator protein): 0.5 nM

SMILES: CCCCCCN(CCCCCC)C(=O)C(=O)c1c(-c2ccc(F)cc2)[nH]c2ccccc12
- Activity [3]: Active
- Activity [2]: Active

SMILES: O=C(NCCCCCCNc1ccc([N+](=O)[O-])c2nonc12)C(=O)c1c(-c2ccccc2)[nH]c2ccccc12
- inhibition [1]: < 10%
